Test results published in the array DNA melting data of Ke et al. (doi:10.1101/2024.01.08.574731).

Key:
[1] = folding enthalpy; higher = less favourable; fluorescence melt of hairpins on a sequencing array, two-state fit; settings: sodium 0.088 M
Summary of the method: (§1)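 Hairpins were imaged by Cy3 fluorescence on a sequenced MiSeq flow cell with annealed Cy3 and quencher oligos, in 50 mM Na-HEPES pH 8.0, 25 mM NaCl, in 2.5 °C steps up to 60 °C. Bootstrapped two-state fits of normalised signals gave melting temperature and folding enthalpy. Four replicates were combined by inverse variance, and fitted temperatures were raised by 9.35 °C to match UV melts.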

[2] = melting temperature; fluorescence melt of hairpins on a sequencing array, two-state fit, raised by 9.35 °C to match UV melts; settings: sodium 0.088 M
Summary of the method: as §1

| Sequence | folding enthalpy [1] | Tm [2] |
| --- | --- | --- |
| GGCCTTGGAAACAAGGTC (.(((((....))))).) | -34.4 kcal/mol | 55.7 °C |
| GGGACTGGAAACAGTCTC (.(((((....))))).) | -20.6 kcal/mol | 51.7 °C |
| CGTCCCGGAAACGGTACG (((.(((....))).))) | -29.1 kcal/mol | 47.2 °C |
| GTAGCCGAAAGGCCGTAC ((((((....)))..))) | -7.15 kcal/mol | 26.7 °C |
| GATCGCGAAAGCGTAATC ((((((....)))..))) | -8.8 kcal/mol | 29.2 °C |
| GCTGTCTCGAAAGAGAGC (((..(((....)))))) | -15.5 kcal/mol | 38.3 °C |
| GACTGAGGAAACTCAGCC (.(((((....))))).) | -16.9 kcal/mol | 43.4 °C |
| GCGAGGGGAAACCCTTGC ((.((((....)))).)) | -35.8 kcal/mol | 55.6 °C |
| GGACACGAAAGTGAATCC ((((((....)))..))) | -15.9 kcal/mol | 32.9 °C |
| GTGGGGGGAAACTCCCGC (.(((.(....).))).) | -21.4 kcal/mol | 48.8 °C |
| AAGACGAAAGTCTT (((((....))))) | -20.1 kcal/mol | 52.7 °C |
| GGAAACGGAAACGTTCCC ((.((((....)))).)) | -23.1 kcal/mol | 45.1 °C |
| GCTGAGCGAAAGCGCTGC ((.(.((....)).).)) | -16.1 kcal/mol | 54.7 °C |
| GTACTCGGAAACAAGTAC (((((.(....).))))) | -23.4 kcal/mol | 32.5 °C |
| GAGGTCGGAAACGATCTC (((.(((....))).))) | -43.8 kcal/mol | 52.5 °C |
| GTCCCAACGAAAGTTGAC (((..(((....)))))) | -9.31 kcal/mol | 25 °C |
| GTTCTCGAAAGAGACAAC ((((((....)))..))) | -11.6 kcal/mol | 30.6 °C |
| GACTCGGGAAACCGGGTC (((.(((....))).))) | -40.6 kcal/mol | 55.1 °C |
| GTTGTCCGAAAGGAAAC (((.(((....)))))) | -20.4 kcal/mol | 37.8 °C |
| GGCATAACGAAAGTTGCC (((..(((....)))))) | -26 kcal/mol | 50.8 °C |
| GGCTAGCGAAAGCTCGCC (((.(((....))).))) | -36.3 kcal/mol | 58.8 °C |
| GGTGATGGAAACATCACC (((((((....))))))) | -39.6 kcal/mol | 65.6 °C |
| TTTACGAAAGTAAA (((((....))))) | -13.5 kcal/mol | 42.7 °C |

| Sequence | folding enthalpy [1] | Tm [2] |
| --- | --- | --- |
| GGAGCCGAAAGGCATTCC ((((((....)))..))) | -10.3 kcal/mol | 33.1 °C |
| GATGGCGGAAACGCCGTC ((.((((....)))).)) | -21.4 kcal/mol | 58.3 °C |
| GTTCGACGAAAGTCCAAC (((.(((....))).))) | -19.8 kcal/mol | 34.5 °C |
| GCTACCGAAAGGTCGAGC ((((((....)))..))) | -16.3 kcal/mol | 37 °C |
| GAAACTGAAAAGTTTC ((((((....)))))) | -31.5 kcal/mol | 50.4 °C |
| GCCAGGCGAAAGCGTAGC ((.(.((....)).).)) | -7.64 kcal/mol | 38.9 °C |
| GATCTCAATGAGATC ((((((...)))))) | -35.9 kcal/mol | 50.6 °C |
| GATCGTCTAAACGATC ((((((....)))))) | -43 kcal/mol | 56.1 °C |
| GACAGCCGAAAGGCGTC (((.(((....)))))) | -12.7 kcal/mol | 60 °C |
| GATCGACGCTTCGATC ((((((....)))))) | -40.6 kcal/mol | 53.3 °C |
| CGCCCGGAAACGGAGCG ((((((....))).))) | -31.8 kcal/mol | 58.3 °C |
| GTCCGGCCGAAAGGCGAC (((..(((....)))))) | -12.8 kcal/mol | 41.7 °C |
| CGTCGCGGAAACGCTACG (((.(((....))).))) | -28.9 kcal/mol | 49.3 °C |
| GCACAAGGAAACTTGTAC (.(((((....))))).) | -20.6 kcal/mol | 32.9 °C |
| GCTTCGGGAAACCGAAAC (.(((((....))))).) | -15.4 kcal/mol | 40.2 °C |
| GTCCCTGGAAACAGGGGC (.(((((....))))).) | -27.5 kcal/mol | 57.4 °C |
| GATAGCACGAAAGTGATC (((..(((....)))))) | -9.8 kcal/mol | 28.4 °C |
| GGCAAAGGAAACTTTGTC (.(((((....))))).) | -29.1 kcal/mol | 46.5 °C |
| GGCGGTGGAAACACTGCC (((.(((....))).))) | -47.3 kcal/mol | 61.6 °C |
| CGGTCGGAAACGAAACCG ((((((....)))..))) | -28.4 kcal/mol | 43.3 °C |
| GCCTGGCGAAAGCCTCGC ((..(((....)))..)) | -9.28 kcal/mol | 45.3 °C |
| GCCAACGAAAGTTACGGC ((((((....)))..))) | -26.1 kcal/mol | 41.3 °C |
| GAGAGAGGAAACTCTCTC (((((((....))))))) | -35.4 kcal/mol | 57.9 °C |
